From ChEMBL document CHEMBL4732226, “Discovery of a potent G-protein-coupled receptor 119 agonist for the treatment of type 2 diabetes” (Bioorg Med Chem, 2021)

Key:
[1] = biological target: T1, Glucose-dependent insulinotropic receptor (Homo sapiens, UniProt Q8TDV5); experiment: Agonist activity at human GPR119 stably transfected in CHO-K1 cells assessed as increase in cAMP stimulation after 1 hr by enzyme immunoassay; type: functional, cell-based
T1 sequence (Q8TDV5 whole entry): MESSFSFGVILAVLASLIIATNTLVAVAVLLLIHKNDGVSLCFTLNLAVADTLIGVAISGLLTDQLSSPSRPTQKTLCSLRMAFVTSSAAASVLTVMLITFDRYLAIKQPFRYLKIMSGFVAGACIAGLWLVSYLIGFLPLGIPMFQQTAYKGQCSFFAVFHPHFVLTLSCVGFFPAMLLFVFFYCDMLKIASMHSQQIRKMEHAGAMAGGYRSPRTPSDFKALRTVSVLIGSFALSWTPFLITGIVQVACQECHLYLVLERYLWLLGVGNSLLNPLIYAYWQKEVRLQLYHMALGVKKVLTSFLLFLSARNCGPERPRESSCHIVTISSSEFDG

[2] = biological target: T2, Glucose-dependent insulinotropic receptor (Homo sapiens) (UniProt Q8TDV5); experiment: Agonist activity at human GPR119 stably transfected in CHO-K1 cells assessed as increase in cAMP stimulation after 1 hr by enzyme immunoassay relative to AR231453; type: functional, cell-based
T2 sequence (whole entry): T1 sequence (Q8TDV5 whole entry)

[3] = tested on: Mus musculus; experiment: Antidiabetic activity in glucose-stimulated […] mouse assessed as reduction in blood glucose level at 50 mg/kg, po pretreated for 30 mins followed by glucose-stimulation and measured up to 120 mins by OGTT method relative to control; type: functional; set-up: scale not given: the % may be the effect or the level left; settings: 0.5 h
Method in brief: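 C57 mice aged 6–8 weeks were grouped by non-fasting glucose and fasted overnight. Single oral dose of 50 mg/kg; 30 min later basal bleed and oral glucose 3 g/kg. Serum glucose taken at 20, 40, 60 and 120 min. Change in glucose AUC calculated.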

[4] = AUC(0 to t) in Sprague-Dawley rat at 25 mg/kg, po up to 24 hrs; type: ADME, organism-based; set-up: route oral, dose 25 mg/kg, time <=24; settings: in vivo
Method in brief: (§1)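 Male SD rats fasted overnight, water ad libitum, fed 4 h after dosing. Single oral gavage of 25 mg/kg as a homogeneous suspension in 0.5% Tween 80 in 0.5% Na-CMC. Blood drawn into Na-heparin tubes at 0.25, 0.5, 1, 2, 4, 6, 8 and 24 h; plasma stored at -70°C. Parameters by non-compartmental analysis, with C0 taken as zero and BLQ samples set to zero.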

[5] = Half life in Sprague-Dawley rat at 25 mg/kg, po up to 24 hrs; type: ADME, organism-based; settings: in vivo; method in brief: as §1
[6] = AUC(0 to infinity) in Sprague-Dawley rat at 25 mg/kg, po up to 24 hrs; type: ADME, organism-based; set-up: route oral, dose 25 mg/kg, time <=24; settings: in vivo; method in brief: as §1
[7] = Tmax in Sprague-Dawley rat at 25 mg/kg, po up to 24 hrs; type: ADME, organism-based; settings: in vivo; method in brief: as §1
[8] = Cmax in Sprague-Dawley rat at 25 mg/kg, po up to 24 hrs; type: ADME, organism-based; set-up: route oral, dose 25 mg/kg, time <=24; settings: in vivo; method in brief: as §1
[9] = Elimination rate constant in Sprague-Dawley rat at 25 mg/kg, po up to 24 hrs; type: ADME, organism-based; settings: in vivo; method in brief: as §1

Row | SMILES | EC50 ([1]; read-out: EC50) [nM] | Emax ([2]; filed as agonist) [%] | further results
1 | CCOC(=O)N1CCC(Oc2ncnc(Oc3cccc(/C=C4\SC(=O)NC4=O)c3)c2C)CC1 |  |  | EC50 ([1]; cho-k1): Not Active
2 | CC(C)c1noc(C2CCN(c3ncnc(Nc4ccc(S(C)(=O)=O)cc4F)c3[N+](=O)[O-])CC2)n1 | 6 | 100 | 
3 | COC(=O)N1CCC(Oc2ncnc(Oc3ccc(/C=C4\SC(=O)NC4=O)cc3)c2C)CC1 | 1410 | 53.3 | 
4 | Cc1c(Oc2cccc(/C=C3\SC(=O)NC3=O)c2)ncnc1OC1CCN(C(=O)OCc2ccccc2)CC1 | 106 | 138 | 
5 | COC(=O)N1CCC(Oc2cc(Oc3ccc(/C=C4\SC(=O)NC4=O)cc3)ncn2)CC1 |  |  | EC50 ([1]; cho-k1): Not Active
6 | O=C1NC(=O)/C(=C/c2cccc(Oc3cc(OC4CCN(C(=O)OCc5ccccc5)CC4)ncn3)c2)S1 | 153 | 98.3 | 
7 | CC(C)COC(=O)N1CCC(Oc2cc(Oc3ccc(/C=C4\SC(=O)NC4=O)cc3)ncn2)CC1 | 745 | 51 | 
8 | CCOC(=O)N1CCC(Oc2ncnc(Oc3ccc(/C=C4\SC(=O)NC4=O)cc3)c2C)CC1 | 157 | 141 | 
9 | Cc1c(Oc2cccc(/C=C3\SC(=O)NC3=O)c2)ncnc1OC1CCN(C(=O)OCC(C)C)CC1 |  |  | EC50 ([1]; cho-k1): Not Active
10 | COC(=O)N1CCC(Oc2ncnc(Oc3cccc(/C=C4\SC(=O)NC4=O)c3)c2C)CC1 |  |  | EC50 ([1]; cho-k1): Not Active
11 | COC(=O)N1CCC(Oc2cc(Oc3cccc(/C=C4\SC(=O)NC4=O)c3)ncn2)CC1 | 1870 |  | Emax [2]: 33.7%
12 | CCOC(=O)N1CCC(Oc2cc(Oc3cccc(/C=C4\SC(=O)NC4=O)c3)ncn2)CC1 | 819 | 43.3 | 
13 | Cc1c(Oc2ccc(/C=C3\SC(=O)NC3=O)cc2)ncnc1OC1CCN(C(=O)OC(C)(C)C)CC1 |  | 68.8 | AUC(0-t) at 24 h [4]: 8110 ng·h/mL; half-life [5]: 4.37 h; AUC(0-inf) [6]: 8310 ng·h/mL; Tmax [7]: 2.25 h; Cmax [8]: 835 ng/mL; Activity [3]: 34.6%; k el at 24 h [9]: 4.44e-05 s⁻¹

Second part, led by results:

Row | EC50 ([1]; read-out: EC50) [nM] | Emax ([2]; filed as agonist) [%] | SMILES | further results
14 | 805 | 43.3 | Cc1c(Oc2ccc(/C=C3\SC(=O)NC3=O)cc2)ncnc1OC1CCN(C(=O)OCc2ccccc2)CC1 | 
15 |  | 122 | CC(C)(C)OC(=O)N1CCC(Oc2cc(Oc3ccc(/C=C4\SC(=O)NC4=O)cc3)ncn2)CC1 | 
16 | 107 | 88.3 | O=C1NC(=O)/C(=C/c2ccc(Oc3cc(OC4CCN(C(=O)OCc5ccccc5)CC4)ncn3)cc2)S1 | 
17 | 720 | 62.4 | CC(C)COC(=O)N1CCC(Oc2cc(Oc3cccc(/C=C4\SC(=O)NC4=O)c3)ncn2)CC1 | 
18 | 75.1 | 70.2 | Cc1c(Oc2ccc(/C=C3\SC(=O)NC3=O)cc2)ncnc1OC1CCN(C(=O)OCC(C)C)CC1 | Activity [3]: 24%
19 | 790 | 51.8 | CCOC(=O)N1CCC(Oc2cc(Oc3ccc(/C=C4\SC(=O)NC4=O)cc3)ncn2)CC1 | 
20 | 125 | 78.3 | CC(C)(C)OC(=O)N1CCC(Oc2cc(Oc3cccc(/C=C4\SC(=O)NC4=O)c3)ncn2)CC1 | 
